Results: ChEMBL document CHEMBL1130425, “An orally bioavailable pyrrolinone inhibitor of HIV-1 protease: computational analysis and X-ray crystal structure of the enzyme complex” (J Med Chem, 1997)

Experiments:
[1] = biological target: Human immunodeficiency virus type 1 protease (Human immunodeficiency virus 1, UniProt Q72874); test: Inhibition of HIV-1 protease
[2] = biological target: Human immunodeficiency virus type 1 protease (Human immunodeficiency virus 1) (UniProt Q72874); test: Cellular antiviral activity against HIV-1 Protease
[3] = Ratio of CIC95 to IC50 values
How it was run: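 Ratio computed by dividing the cellular antiviral CIC95 by the IC50 from the purified HIV-1 protease inhibition assay, both in nM.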

Compound	IC50 [1]	IC95 [2]	Ratio [3]
CN(C(=O)[C@H](Cc1ccccc1)C[C@H](O)[C@H](Cc1ccccc1)NC(=O)OC(C)(C)C)C1c2ccccc2C[C@H]1O (single isomer, unassigned)	186 nM	–	–
CC(C)(C)NC(=O)[C@@H]1CN(Cc2cccnc2)CCN1C[C@@H](O)C[C@@H](Cc1ccccc1)C(=O)NC1c2ccccc2C[C@H]1O (single isomer, unassigned)	–	25 nM	–
O=C(N[C@@H](Cc1ccccc1)[C@@H](O)C[C@]1(Cc2ccccc2)N=CC(C2c3ccccc3C[C@H]2O)=C1O)O[C@H]1CCOC1 (some centres undefined)	2 nM	100 nM	–
CC(C)(C)OC(=O)N[C@@H](Cc1ccccc1)[C@@H](O)C[C@]1(Cc2ccccc2)N=CC(C2c3ccccc3C[C@H]2O)=C1O (some centres undefined)	11.9 nM	800 nM	–
O=C(N[C@@H](Cc1ccccc1)[C@@H](O)C[C@@H](Cc1ccccc1)C(=O)NC1c2ccccc2C[C@H]1O)OC1CCOC1 (single isomer, unassigned)	0.03 nM	3 nM	100
CC(C)(C)OC(=O)N[C@@H](Cc1ccccc1)[C@@H](O)C[C@@](C)(Cc1ccccc1)C(=O)NC1c2ccccc2C[C@H]1O (single isomer, unassigned)	7 nM	–	–
CC(C)(C)OC(=O)N[C@@H](Cc1ccccc1)[C@@H](O)C[C@@H](Cc1ccccc1)C(=O)NC1c2ccccc2C[C@H]1O (single isomer, unassigned)	–	–	1330
CC(C)(C)OC(=O)N[C@@H](Cc1ccccc1)[C@@H](O)C[C@]1(Cc2ccc(O)cc2)N=CC(C2c3ccccc3C[C@H]2O)=C1O (some centres undefined)	6 nM	–	–
CC(C)(C)OC(=O)N[C@@H](Cc1ccccc1)[C@@H](O)CC1(Cc2ccccc2)CCN(C2c3ccccc3C[C@H]2O)C1=O (single isomer, unassigned)	86 nM	–	–
CC(C)C[C@H](NC(=O)[C@H](Cc1ccccc1)C[C@H](O)[C@H](Cc1ccccc1)NC(=O)OC(C)(C)C)C(=O)N[C@@H](Cc1ccccc1)C(N)=O	–	–	10000
